Sampled rows, rich in hits. Any-hit rate of the full collection: about 1.5%.
PREPL inh: inhibits the human prolyl oligopeptidase-like enzyme; Q4J6C6; recombinant PREPL, fluorescence polarization activity-based probe; inhibition, % at 5.96 µM; 0.68% of 320,000 active; AID 2751
Target sequence (Q4J6C6 whole entry, looked up): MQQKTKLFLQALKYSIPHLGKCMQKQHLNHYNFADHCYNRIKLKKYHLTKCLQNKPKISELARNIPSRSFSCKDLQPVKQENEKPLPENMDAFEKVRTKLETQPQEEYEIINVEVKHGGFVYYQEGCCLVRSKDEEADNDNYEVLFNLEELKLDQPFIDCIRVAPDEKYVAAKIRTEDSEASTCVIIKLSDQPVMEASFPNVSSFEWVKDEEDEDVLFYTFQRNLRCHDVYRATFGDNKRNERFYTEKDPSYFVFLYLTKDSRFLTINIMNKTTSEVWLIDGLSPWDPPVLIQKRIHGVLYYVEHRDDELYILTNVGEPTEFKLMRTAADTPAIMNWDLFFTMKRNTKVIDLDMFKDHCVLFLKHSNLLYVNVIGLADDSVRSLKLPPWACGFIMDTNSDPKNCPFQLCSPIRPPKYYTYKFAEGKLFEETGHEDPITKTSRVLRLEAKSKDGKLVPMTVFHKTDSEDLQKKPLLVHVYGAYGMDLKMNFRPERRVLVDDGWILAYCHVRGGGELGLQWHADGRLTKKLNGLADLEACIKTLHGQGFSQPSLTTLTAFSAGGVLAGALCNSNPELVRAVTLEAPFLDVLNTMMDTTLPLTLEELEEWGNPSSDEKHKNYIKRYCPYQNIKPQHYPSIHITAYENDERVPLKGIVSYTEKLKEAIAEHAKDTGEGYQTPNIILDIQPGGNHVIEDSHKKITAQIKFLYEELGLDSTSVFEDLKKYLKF
Apaf1 inhib: inhibitors of human Apaf-1 apoptosome; inhibition, % at 20 µM; 0.71% of 330,000 active; O14727; AID 489030; reconstituted apoptosome caspase-3 activity, DEVD-Rh110 fluorescence; active means inhibition of at least 40% at 20 µM
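System: reconstituted apoptosome with Apaf-1, cytochrome c, caspase-9, procaspase-3, dATP; Signal: Rh110 fluorescence intensity; Schedule: 30 min compound preincubation, 50 min activation, room temperature; Reagent: cytochrome c trigger plus (Z-DEVD)2-Rh110 caspase-3 substrate.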
UCH37 inh: inhibitors of human deubiquitinating enzyme UCH37 | Q9Y5K5 | purified proteasome/UCH37, Ub-AMC cleavage fluorescence | inhibition, % (concentration not given with the values) | 0.33% of 330,000 active | AID 588478;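 active means mean inhibition over replicate wells above about 20%, limit read from the data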
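system = Proteasome-associated human UCH37 deubiquitinase | amount = 0.15 nM proteasome as dispensed | medium = pH 7.4 Tris-HCl (50 mM) with ovalbumin, ATP-MgCl2, DTT | incubation = 30 min preincubation with enzyme, 25 min cleavage at room temperature | detection = AMC fluorescence 355/460 nm | read-out basis = percent inhibition | controls = no-proteasome and no-compound wells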
UBC13 polyUb: inhibitors of human UBC13 polyubiquitin chain formation; P61088; TR-FRET; inhibition, % at 20 µM; 0.47% of 330,000 active; AID 485273; in the data active means inhibition above about 45%, passing the limit was not always enough
PREPL confirm: human PREPL inhibition, confirmation. inhibition, % at 5.96 µM. 67% of 2,000 active. recombinant PREPL, fluorescence polarization activity probe. AID 2803. shares compounds with PREPL inh
Of the large screens only hits and unclear results are named; the others gave an inactive call (follow-up assays come after a bar, where shown). Unless noted, no stated cut-off is given here; in the data, active means inhibition above about 43%; inactive means the rest.

CC(Nc1nc(-c2ccc(F)cc2)cs1)c1nc2cc(Cl)c(N3CCCCC3)cc2n1CCOCCO (stereo not drawn)	PREPL inh 55 | PREPL confirm 50
C[C@H](CO)N1C[C@H](C)[C@@H](CN(C)C(=O)Nc2ccc(C(F)(F)F)cc2)Oc2ccc(NS(=O)(=O)c3ccccc3)cc2C1=O	PREPL inh 45.6 | PREPL confirm 44.9
Fc1cccc(CCN2CCNC[C@@H]2CC2CCCCC2)c1	PREPL inh 44 | PREPL confirm inactive
COc1ccc(CC(=O)NN=C(C)CC(=O)Nc2ccc3c(c2)OCCO3)cc1	none (no result: PREPL inh, Apaf1 inhib, UBC13 polyUb)
Cc1ccc2c(c1)C1CN(C)CCC1N2Sc1ccccc1[N+](=O)[O-] (stereo not drawn)	PREPL inh 45.1 (no result: UCH37 inh) | PREPL confirm inactive
CC(C)(C)[C@H]1COC(=O)[C@H](Cc2ccc(F)cc2)CC/C=C/C[C@@H](CC(=O)N[C@H](CO)Cc2ccccc2)C(=O)N1	PREPL inh 46 | PREPL confirm 49
CN(CC(O)COCc1ccccc1F)C1CCCCC1 (stereo not drawn)	PREPL inh 43.7 | PREPL confirm inactive
O=C(COc1ccccc1[N+](=O)[O-])Nc1ccc(N2CCN(C(=O)c3cccs3)CC2)cc1	PREPL inh 44.4 | PREPL confirm 64.4
CC(=O)Nc1ccc(NC2=C(Cl)C(=O)c3ccccc3C2=O)cc1	none (no result: PREPL inh)
CCOC(=O)c1c(-c2ccc(-c3ccccc3)cc2)csc1NC(=O)C1C2CCC(O2)C1C(=O)O (stereo not drawn)	PREPL inh 51.4 | PREPL confirm 54.7
CCCCN1C(=N)N([C@@H](C)CN2CCC[C@H]2CN2C(N)=NC[C@H]2CC(C)C)C[C@H]1[C@H](C)CC	PREPL inh 47 | PREPL confirm inactive
CN(C)c1ccnc(Nc2ccccc2)c1C#N	none
Cc1ccc(C(=O)Oc2cc(C)n(C)c(=O)c2)cc1	PREPL inh 47 | PREPL confirm inactive
Clc1ccc(C2=C3CCCCn4c(-c5ccccc5)c[n+](c43)C2)cc1	PREPL inh 50 | PREPL confirm inactive
Cc1ccc2c(c1)[C@@H]1CN(C)CC[C@@H]1N2S(=O)(=O)c1ccc([N+](=O)[O-])cc1	none
Cc1ccc(S(=O)(=O)/N=C2/C=C(Sc3ncn[nH]3)C(=O)c3ccccc32)cc1	none (no result: Apaf1 inhib, UCH37 inh, UBC13 polyUb)
Cc1c(CCO)sc[n+]1CC(=O)OCCC12CC3CC(CC(C3)C1)C2	none
CC(C)(CNC(=O)c1cc([N+](=O)[O-])ccc1N1CCC(Cc2ccccc2)CC1)N1CCOCC1	PREPL inh 45 | PREPL confirm inactive
C[C@H](CO)N1C[C@H](C)[C@@H](CN(C)C(=O)Nc2ccc(C(F)(F)F)cc2)Oc2ccc(NS(=O)(=O)c3cn(C)cn3)cc2C1=O	PREPL inh 47.2 | PREPL confirm inactive
CCC(=O)Nc1cc(-c2cc3ccccc3oc2=O)ccc1OC	none
O=C(NCCc1ccccc1)c1ccc2c(c1)S(=O)(=O)c1cc(Cl)ccc1C2=O	PREPL inh 56 | PREPL confirm inactive
CC(=O)Nc1ccc(OCC(O)CN2CCN(c3ccc(C)c(Cl)c3)CC2)cc1 (stereo not drawn)	PREPL inh 44 | PREPL confirm inactive
CC(C)CNC(=O)c1cc([N+](=O)[O-])ccc1N1CCOCC1	none
COc1cc2c(cc1OC)C(Cc1ccc(O)c(Oc3ccc(C[C@H]4c5cc(OC)c(OC)cc5CCN4C)cc3)c1)N(C)CC2 (stereo partly drawn)	PREPL inh 45.4 (no result: UCH37 inh) | PREPL confirm 51.7
Cc1[nH]c2ccc(C(=O)NCCCN3CCCCCC3)cc2c1C	PREPL inh 46 | PREPL confirm inactive
Cc1ccc(OCC(O)Cn2c(=N)n(CCN3CCOCC3)c3ccccc32)cc1 (stereo not drawn)	PREPL inh 45 | PREPL confirm inactive
CN(CC(O)COc1ccccc1F)C1CCCCC1 (stereo not drawn)	none
COc1ccc(C(=O)NN=Cc2ccc(OC)c(COc3c(F)c(F)cc(F)c3F)c2)cc1	none (no result: PREPL inh, Apaf1 inhib, UBC13 polyUb)
CC(C)CCN1C(=O)c2ccc(C(=O)OCC(=O)N(CC(C)C)C3CCS(=O)(=O)C3)cc2C1=O (stereo not drawn)	none
O=c1c(=Cc2cccc3ccccc23)sc2ncnn12	none (no result: PREPL inh, Apaf1 inhib, UBC13 polyUb)
COC(=O)[C@@]12CCCCN1[C@H](c1ccc(-c3ccc(F)cc3)cc1)[C@@H]1C(=O)N(C)C(=O)[C@@H]12	PREPL inh 54.1 | PREPL confirm 44.4
C[C@H](CO)N1C[C@H](C)[C@@H](CN(C)C(=O)Nc2ccc(C(F)(F)F)cc2)Oc2ccc(NS(=O)(=O)c3cccs3)cc2C1=O	none
CN(C)CCNC(=O)C(=NO)c1ccccn1	none (no result: PREPL inh, Apaf1 inhib, UBC13 polyUb)
Cc1noc(C)c1S(=O)(=O)N(C)C[C@H]1Oc2c(NC(=O)Nc3ccc(C(F)(F)F)cc3)cccc2C(=O)N([C@H](C)CO)C[C@@H]1C	PREPL inh 52.4 (no result: UCH37 inh) | PREPL confirm 59.0
CC(C)(C)NC(=O)NC(=O)C[n+]1ccc(Cc2ccc([N+](=O)[O-])cc2)cc1	none
O=C(CCCOc1ccccc1)Nc1ccc(S(=O)(=O)N2CCOCC2)cc1	none
CC(C)CN(C(=O)COC(=O)c1ccc(-c2ccccc2)cc1)C1CCS(=O)(=O)C1 (stereo not drawn)	PREPL inh 48.1 | PREPL confirm inactive
Cc1cc2nn(-c3ccc(F)cc3)nc2cc1N	none
Cc1nc2c(C)cccc2cc1C(=O)NN=Cc1ccc(C(=O)O)cc1	none (no result: PREPL inh, Apaf1 inhib, UBC13 polyUb)
O=C(COC(=O)CCc1c[nH]c2ccccc12)Nc1ccc([N+](=O)[O-])cc1	none
CC(C)(C)[C@@H]1COC(=O)[C@H](Cc2ccc(F)cc2)CC/C=C\C[C@@H](CC(=O)NCCO)C(=O)N1	PREPL inh 49 | PREPL confirm inactive
CCN(CC)CCCNC(=O)C1CCN(c2ncnc3c2sc2cccc(F)c23)CC1	none
O=C(Cc1ccccc1)Nc1ccc(N2CCCC2)cc1	PREPL inh 60 | PREPL confirm inactive
CN(N=Cc1ccc([N+](=O)[O-])o1)c1ccccc1	none (no result: PREPL inh, Apaf1 inhib, UBC13 polyUb)
COc1cc(C=NNC(=O)c2ccc3ccccc3c2)ccc1Oc1ccc([N+](=O)[O-])cn1	none (no result: PREPL inh, Apaf1 inhib, UBC13 polyUb)
Cc1ccc(NC(=O)COc2ccc(C=NNC(=O)CSCc3ccccc3)cc2)cc1	none (no result: PREPL inh, Apaf1 inhib, UBC13 polyUb)
O=C(C1CC(=O)N(c2ccc3c(c2)OCCO3)C1)N1CCN(c2ccccc2O)CC1 (stereo not drawn)	PREPL inh 45.2 | PREPL confirm inactive
COCCn1c(CN(C)Cc2ccccc2)nc2c1c(=O)n(C)c(=O)n2C	PREPL inh 53 | PREPL confirm inactive
COc1ccc(N2CCN(c3cc(C)nc4ccc(OC)cc34)CC2)cc1	PREPL inh 43 | PREPL confirm 50
C(#Cc1ccccc1)C[N+]1(CC#Cc2ccccc2)CCCC1	none
COC(=O)C1=C(C)N(Cc2ccccc2)C(=NCc2cc(OC)c(OC)c(OC)c2)N[C@H]1c1cccc(F)c1	none
